Reference: ChEMBL document CHEMBL4033657, “N-Aryl-N'-ethyleneaminothioureas effectively inhibit acetylcholinesterase 1 from disease-transmitting mosquitoes” (Eur J Med Chem, 2017)
Activity calls are given as the source filed them. The rule behind the calls is not given here.

Experiments:
Acetylcholinesterase [1] = molecular target: Acetylcholinesterase (Homo sapiens, UniProt P22303); assay: Inhibition of recombinant human AChE expressed in HEK293F cells using acetylthiocholine iodide as substrate measured over 60 secs by Ellman's method; design: species or system HEK293
[2] = Selectivity ratio of IC50 for recombinant human AChE expressed in HEK293F cells to IC50 for recombinant full length Anopheles gambiae AChE1 expressed in baculovirus-infected Sf9 insect cells
In short: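 Ratio of the hAChE IC50 divided by the higher of the AgAChE1 or AaAChE1 IC50. Each IC50 came from an Ellman assay (1 mM acetylthiocholine, 0.2 mM DTNB, pH 7.4, 30 °C) with eight concentrations up to 1 mM, using 2-3 replicates.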

[3] = (§1) Inhibition of recombinant full length Aedes aegypti AChE1 expressed in baculovirus-infected Sf9 insect cells using acetylthiocholine iodide as substrate measured over 60 secs by Ellman's method
In short: (§2)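 Secreted, non-purified recombinant enzyme in growth medium, tested as enzyme source. Ellman assay at 30 °C in 0.1 M phosphate buffer pH 7.4 with 0.2 mM DTNB and 1 mM acetylthiocholine iodide; A412 followed over 60 s. Compound (100 mM DMSO stock) tested at eight concentrations, maximum 1 mM. Activity set relative to eight uninhibited controls per plate; IC50 from three-parameter variable-slope fit; 2-3 independent replicates.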

Acetylcholinesterase [4] = molecular target: Acetylcholinesterase (Anopheles gambiae, UniProt Q869C3); assay: (§3) Inhibition of recombinant full length Anopheles gambiae AChE1 expressed in baculovirus-infected Sf9 insect cells using acetylthiocholine iodide as substrate measured over 60 secs by Ellman's method
Acetylcholinesterase [5] = molecular target: Acetylcholinesterase (Anopheles gambiae, UniProt Q869C3, G122S); assay: Inhibition of recombinant full length Anopheles gambiae AChE1 G122S mutant expressed in baculovirus-infected Sf9 insect cells using acetylthiocholine iodide as substrate measured over 60 secs by Ellman's method
[6] = molecular target: Acetylcholinesterase (Anopheles gambiae) (UniProt Q869C3); assay: Inhibition of recombinant full length Anopheles gambiae AChE1 expressed in baculovirus-infected Sf9 insect cells at 1 mM using acetylthiocholine iodide as substrate measured over 60 secs by Ellman's method; in short: as §2
Aedes aegypti [7] = assay: Inhibition of recombinant full length Aedes aegypti AChE1 expressed in baculovirus-infected Sf9 insect cells at 1 mM using acetylthiocholine iodide as substrate measured over 60 secs by Ellman's method; in short: as §2
Aedes aegypti [8] = assay: as §1; in short: as §2
[9] = molecular target: Acetylcholinesterase (Anopheles gambiae) (UniProt Q869C3); assay: as §3
[10] = test system: Acetylcholinesterase (Anopheles gambiae), Q869C3 [G122S]; assay: Inhibition of recombinant full length Anopheles gambiae AChE1 G122S mutant expressed in baculovirus-infected Sf9 insect cells up to 1 mM using acetylthiocholine iodide as substrate measured over 60 secs by Ellman's method; in short: as §2

COc1ccc(NC(=S)NCCN(C)C)cc1Cl
IC50 (Acetylcholinesterase [1]): 46 µM
Ratio IC50 [2]: 3
IC50 [3]: 16 µM
IC50 (Acetylcholinesterase [4]): 18 µM
IC50 (Acetylcholinesterase [5]): 17 µM

CN(C)CCN=C(S)Nc1cccc(Cl)c1
IC50 (Acetylcholinesterase [1]): 140 µM
Ratio IC50 [2]: 1
IC50 [3]: 83 µM
IC50 (Acetylcholinesterase [4]): 96 µM
IC50 (Acetylcholinesterase [5]): > 200 µM

CN(C)CCN=C(S)Nc1ccccc1Cl
Ratio IC50 [2]: > 12

COc1ccc(NC(S)=NCCN2CCC(C)CC2)cc1
IC50 (Acetylcholinesterase [1]): > 200 µM
IC50 [3]: > 200 µM
IC50 (Acetylcholinesterase [4]): > 200 µM
IC50 (Acetylcholinesterase [5]): > 200 µM

CN(C)CCNC(=S)Nc1ccccc1Cl
IC50 (Acetylcholinesterase [1]): > 200 µM
IC50 [3]: 14 µM
IC50 (Acetylcholinesterase [4]): 17 µM
IC50 (Acetylcholinesterase [5]): > 200 µM

S=C(NCCN1CCOCC1)Nc1cccc(Cl)c1
IC50 (Acetylcholinesterase [1]): > 200 µM
Ratio IC50 [2]: > 3
IC50 [3]: 53 µM
IC50 (Acetylcholinesterase [4]): 68 µM
IC50 (Acetylcholinesterase [5]): > 200 µM

NS(=O)(=O)c1ccc(NC(=S)NCCN2CCCCC2)cc1
IC50 (Acetylcholinesterase [1]): 90 µM
inhibition [6]: 70%
inhibition (Aedes aegypti [7]): 70%
Ratio IC50 [2]: 12
IC50 [3]: 5.5 µM
inhibition (Aedes aegypti [8]): Dose-dependent effect
IC50 (Acetylcholinesterase [4]): 7.8 µM
inhibition [9]: Dose-dependent effect
IC50 (Acetylcholinesterase [5]): 33 µM

CC1CCN(CCNC(=S)Nc2cccc(Cl)c2)CC1
IC50 (Acetylcholinesterase [1]): > 200 µM
IC50 [3]: > 200 µM
IC50 (Acetylcholinesterase [4]): > 200 µM
IC50 (Acetylcholinesterase [5]): > 200 µM

COc1ccc(NC(=S)NCCN2CCCCC2)cc1
IC50 (Acetylcholinesterase [1]): 120 µM
Ratio IC50 [2]: 4
IC50 [3]: 28 µM
IC50 (Acetylcholinesterase [4]): 29 µM
IC50 (Acetylcholinesterase [5]): 94 µM

COc1ccc(NC(S)=NCCN2CCC(C)CC2)cc1Cl
IC50 (Acetylcholinesterase [1]): 12 µM
inhibition [6]: 90%
inhibition (Aedes aegypti [7]): 90%
Ratio IC50 [2]: 13
IC50 [3]: 0.63 µM
inhibition (Aedes aegypti [8]): Dose-dependent effect
IC50 (Acetylcholinesterase [4]): 0.96 µM
inhibition [9]: Dose-dependent effect
IC50 (Acetylcholinesterase [5]): 24 µM

CN(C)CC/N=C(/S)Nc1ccc(S(N)(=O)=O)cc1
IC50 (Acetylcholinesterase [1]): > 200 µM
inhibition [10]: inactive
Ratio IC50 [2]: > 2.7
IC50 [3]: 56 µM
IC50 (Acetylcholinesterase [4]): 74 µM

FC(F)(F)c1ccc(NC(=S)NCCN2CCCCC2)cc1
IC50 (Acetylcholinesterase [1]): > 200 µM
IC50 [3]: > 200 µM
IC50 (Acetylcholinesterase [4]): > 200 µM
IC50 (Acetylcholinesterase [5]): > 200 µM

S=C(NCCN1CCCCC1)Nc1cccc(Cl)c1
IC50 (Acetylcholinesterase [1]): 190 µM
Ratio IC50 [2]: 1
IC50 [3]: 120 µM
IC50 (Acetylcholinesterase [4]): 140 µM
IC50 (Acetylcholinesterase [5]): 22 µM

COc1cc(NC(=S)NCCN2CCOCC2)ccc1Cl
IC50 (Acetylcholinesterase [1]): > 200 µM
IC50 [3]: > 200 µM
IC50 (Acetylcholinesterase [4]): > 200 µM
IC50 (Acetylcholinesterase [5]): > 200 µM

COc1ccccc1N=C(S)NCCN1CCOCC1
IC50 (Acetylcholinesterase [1]): > 200 µM
inhibition [10]: inactive
IC50 [3]: > 200 µM
IC50 (Acetylcholinesterase [4]): > 200 µM

COc1ccccc1NC(=S)NCCN1CCCCC1
IC50 (Acetylcholinesterase [1]): 32 µM
Ratio IC50 [2]: 1
IC50 [3]: 22 µM
IC50 (Acetylcholinesterase [4]): 29 µM
IC50 (Acetylcholinesterase [5]): 66 µM

NS(=O)(=O)c1ccc(NC(=S)NCCN2CCOCC2)cc1
IC50 (Acetylcholinesterase [1]): > 200 µM
inhibition [10]: inactive
IC50 [3]: > 200 µM
IC50 (Acetylcholinesterase [4]): > 200 µM

COc1ccc(NC(S)=NCCN2CCOCC2)cc1
IC50 (Acetylcholinesterase [1]): > 200 µM
Ratio IC50 [2]: > 18
IC50 (Acetylcholinesterase [4]): 11 µM
IC50 (Acetylcholinesterase [5]): > 200 µM
